Screening results from PubChem.
An excerpt weighted towards active compounds, which were near 1.6% of everything screened.
VIM-2 inhibitor: inhibitors of Pseudomonas aeruginosa VIM-2 metallo-beta-lactamase | inhibition, % at 5.6 µM | hit rate 0.89% among 290,000 | purified VIM-2, nitrocefin hydrolysis, epi-absorbance fluorescence;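 active = inhibition above the mean of all tested compounds plus 3 SD, cutoff set per screening run, cut at about 7.5% in these data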;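 note: red hydrolysis product quenches plate fluorescence so inhibitors raise well fluorescence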
FID counter: displaces DNA intercalator in HCV helicase counter-screen | DNA fluorescent intercalator displacement, fluorescence | inhibition, % at 7.9 µM | hit rate 0.17% among 290,000; in the data active = inhibition above about 37%;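 note: higher means more ethidium bromide displaced from hairpin DNA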
IMP-1 inh: blocks Pseudomonas aeruginosa IMP-1 metallo-beta-lactamase | purified IMP-1, nitrocefin hydrolysis, epi-absorbance fluorescence | inhibition, % at 5.6 µM | hit rate 0.45% among 290,000 | AID 1556;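 active = inhibition above the mean plus 3 SD of all compounds in the same screening run, cut at about 4.5% in these data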
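Material – recombinant IMP-1 enzyme, purified · Amount – IMP-1 0.2 nM before substrate addition · Medium – HEPES buffer pH 7.1 with ZnSO4 and Brij 35 · Timing – 25 °C, 15 min preincubation, 25 min reaction · Measured by – plate fluorescence quenching by hydrolysis product, ex 480/em 530 nm · Read-out – percent enzyme inhibition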
HCV core dimer: blocks dimerization of HCV core protein; TR-FRET GST/Flag-core106 dimerization, 1536-well; inhibition, % at 5 µM; hit rate 0.33% among 300,000; AID 1899;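 active = inhibition above the mean of all tested compounds plus 3 SD, set per screening campaign, cut at about 45% in these data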
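Material: Tagged HCV core106 pair (GST and Flag) | Amount: GST-core106 13.5 nM, Flag-core106 17 nM | Medium: KF-containing HEPES buffer, pH 7.45, DTT, CHAPS, BSA | Reagent: Eu donor and XL665 acceptor anti-tag antibodies | Schedule: 4 h at 22.5 °C | Technique: Time-resolved FRET, ex 340 nm, em 617 and 671 nm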
Each line names hits and unclear results; the compound was inactive in the other large screens.

Cc1cc(-c2csc(NC(=O)C3=COCCO3)n2)c(C)n1C	none (no result: VIM-2 inhibitor, FID counter, IMP-1 inh)
COc1ccc(OC)c(NC(=O)C(=O)N/N=C/c2ccccc2[N+](=O)[O-])c1	none
COc1ccccc1/C=C/C=N/N1CCN(Cc2cccc3ccccc23)CC1	none
COc1cc(C(=O)NCC2CCCO2)ccc1OCc1ccccc1 (configuration not stated)	none
Nc1cccc2nc3ccccc3cc12	FID counter 45
Cc1onc(-c2ccccc2)c1C(=O)Nc1nc(-c2cc(F)ccc2F)cs1	none
CC(C)N(CCn1c(SCC(=O)N2CC(=O)Nc3ccccc32)nc2ccccc2c1=O)C(C)C	none
Nc1c(C(=O)Nc2ccccc2F)sc2nc(-c3ccco3)ccc12	HCV core dimer 48.2
O=C1c2cccc3c(N4CCCCC4)ccc(c23)C(=O)N1c1ccccn1	IMP-1 inh 5.8
Cn1c2ccc(F)cc2c2nnc(SCCN3CCOCC3)nc21	VIM-2 inhibitor 7.8 (no result: HCV core dimer)
Cc1ccc(S(=O)(=O)N/N=C/c2cc(Br)c(C)o2)cc1	none
CCc1ccc(/C=N/NC(=O)c2cc(-c3ccccc3OC)nc3ccccc23)s1	HCV core dimer 56
CCOC(=O)c1ccc(NC(=O)c2nc[nH]c2C(=O)N[C@H](C)c2ccccc2)cc1	none (no result: VIM-2 inhibitor, FID counter, IMP-1 inh)
C=CCn1c2ccccc2c2nnc(SCCN3CCOCC3)nc21	VIM-2 inhibitor 12
CCN(CC)CCNC(=O)c1cc(-c2ccco2)nc2ccccc12	none
C#CCOCCOCCOCCNc1nc(N2CCN(C(=O)C([C@@H](C)CC)n3cc(C(N)COC(=O)C(F)(F)F)nn3)CC2)nc(N2CCN(C(=O)[C@H](CCCCN)n3cc(C(N)[C@H](C)CC)nn3)CC2)n1 (some centres not stated)	none (no result: VIM-2 inhibitor, FID counter, IMP-1 inh)
CCOC(=O)C1(Cc2ccccc2C(F)(F)F)CCN(CC(O)CO)CC1 (configuration not stated)	none
O=C(O)C1=CC(=C(c2ccc(O)c(C(=O)O)c2)c2ccc(O)c(C(=O)O)c2)C=CC1=O	HCV core dimer 77 (no result: VIM-2 inhibitor, FID counter, IMP-1 inh)
CN(C)C(=O)/C(=C\c1ccc(-c2cccc([N+](=O)[O-])c2)o1)NC(=O)c1ccccc1	VIM-2 inhibitor 9.2
CCCC(C(=O)NC1CCCC1)N(Cc1ccc2c(c1)OCO2)C(=O)c1snc(C(N)=O)c1N (configuration not stated)	none
CCCc1ccc(O)c(N=Cc2cc(Br)cc(OCC)c2O)c1	IMP-1 inh 5.5
Cc1ccc(N=Cc2cc(Cc3ccccc3Cl)cc([N+](=O)[O-])c2O)c(O)c1	IMP-1 inh 6.3
Cc1ccc(N2C(=O)c3cccc4c(N)ccc(c34)C2=O)c2cccnc12	IMP-1 inh 5.7
CC(=O)Oc1ccc(C(=O)Nc2ccc(C3(C#N)CCCC3)cc2)cc1	IMP-1 inh 12
CCN(CC)C(=O)c1oc2ccc(S(=O)(=O)N3CCCCCC3)cc2c1C	none
COc1ccc(C#Cc2ccc3c(=O)c4ccccc4n(C)c3c2)cc1	none
NC(=O)COC(=O)[C@@H]1CC(O)CN1S(=O)(=O)c1ccc2c(c1)OCCO2 (some centres not stated)	none
CSc1nc(NCC(C)C)c2c3c(sc2n1)CN(C)CC3	VIM-2 inhibitor 8.4
Cc1ccc(NC(=O)c2c3c(nc4ccccc24)CCC3)cc1S(=O)(=O)N(C)C	HCV core dimer 66
O=C(Nc1cccc(S(=O)(=O)NC2=NCCCCC2)c1)c1cc(-c2ccncc2)nc2ccccc12	none
Cc1c(OCC(=O)N[C@@H](Cc2ccccc2)C(=O)O)ccc2c1oc(=O)c1ccccc12	VIM-2 inhibitor 12
FCCCOc1ccc(-c2nccc(-c3ccc(F)cc3)n2)cc1	none
N#C/C(=C(/O)COC(=O)c1ccc(Cl)c(S(=O)(=O)N2CCOCC2)c1)c1nc2ccccc2[nH]1	none
COc1ccc(OC)c(S(=O)(=O)N(C)CC(=O)N2CCN(c3ccc(F)cc3)CC2)c1	none
O=C(COC(=O)c1cc(-c2ccco2)nc2ccccc12)NCc1ccccc1	none
CCN1CCN(C(=O)C2=C(C(=O)O)CCCC2)CC1	IMP-1 inh 13
CCC(C)NCCOc1ccc(Br)cc1 (configuration not stated)	none
CC(=O)c1cnc2nc(SCc3ccc(Cl)cc3)nn2c1C	none
CCOC(=O)c1c(-c2ccc(-c3ccccc3)cc2)csc1NC(=O)C1C2CCC(O2)C1C(=O)O (configuration not stated)	HCV core dimer 46.4
CCN1CCN(C2=C(NS(=O)(=O)c3ccccc3)C(=O)c3ccccc3C2=O)CC1	none
COc1ccc(C2C(C#N)=C(N)N(c3sc4c(c3C#N)CCCC4)C3=C2C(=O)CC(C)(C)C3)cc1 (configuration not stated)	IMP-1 inh 4.7
Cc1cc(-c2csc(NC(=O)c3ccc(=O)n(C)n3)n2)c(C)n1CC1CCCO1 (configuration not stated)	HCV core dimer 52.9
O=C(O)c1ccc(N2C(=O)c3cccc(Oc4ccc(Cl)cc4)c3C2=O)cc1	IMP-1 inh 17
CCOC(=O)C1=C(C)N=c2s/c(=C/c3cccc([N+](=O)[O-])c3O)c(=O)n2C1c1cc(OC)c(OC)c(OC)c1 (configuration not stated)	none
O=C(Cc1ccc(-c2ccccc2)cc1)Nc1ccccn1	IMP-1 inh 33.7
